These results are taken from ChEMBL document CHEMBL1137561 (J Med Chem, 2007).

Broadly, the EC50 is the concentration that produces a half-maximal response. Usually CC50 stands for the concentration that lowers cell viability or growth by half. Read a low CC50 as greater toxicity to the cells. In general, Ki refers to the dissociation constant of the complex between target and ligand, obtained from inhibition or displacement. Low readings indicate higher affinity, high ones lower affinity.

Series [1] has as its system Human immunodeficiency virus 1. As to the kind of experiment: Antiviral activity against HIV1 with reverse transcriptase K103N mutation in MT4 cells assessed as inhibition of viral induced cytopathic effect by MTT method. Format: functional, organism-based. Particulars: Human immunodeficiency virus 1, MT4. In outline:
(§1)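 MT-4 cells infected with the HIV-1 NNRTI-resistant mutant strain. Viable cells scored at day 5 post-infection by the MTT tetrazolium colorimetric method. […] Values are means ± SD from at least two experiments.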

Series [2] has as its system Human immunodeficiency virus 1. As to the kind of experiment: Antiviral activity against HIV1 with reverse transcriptase Y181C mutation in MT4 cells assessed as inhibition of viral induced cytopathic effect by MTT method. Format: functional, organism-based. Particulars: Human immunodeficiency virus 1, MT4. An outline of the steps:
as §1
On the technique in general: Cytopathic effects are the visible damage that an infection or toxin causes in cultured cells.

The test system of series [3] is Human immunodeficiency virus 1. As to the kind of experiment: Antiviral activity against HIV1 with reverse transcriptase Y188L mutation in MT4 cells assessed as inhibition of viral induced cytopathic effect by MTT method. Format: functional, organism-based. Particulars: Human immunodeficiency virus 1, MT4. An outline of the steps:
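MT-4 cells infected with the HIV-1 NNRTI-resistant mutant strain. Viable cells scored at day 5 post-infection by the MTT tetrazolium colorimetric method. Values are means ± SD from at least two experiments.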

The nature of series [4]: Cytotoxicity against MT4 cells after 4 days by MTT method. Format: cell-based. Particulars: human. An outline of the steps: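 Mock-infected (noninfected) MT-4 cells, run in parallel with the antiviral test. Viable cells read by the MTT tetrazolium colorimetric method. […] Means ± SD from at least two experiments. The top concentration was limited where compounds precipitated in the culture medium.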

A short description of series [5]: Selectivity index, ratio of CC50 for MT4 cells to EC50 for HIV1 NL43 infected MT4 cells. Format: functional.
Series [6] relates to Human immunodeficiency virus 1. As to the kind of experiment: Antiviral activity against HIV1 with reverse transcriptase IRLL98 mutation in MT4 cells assessed as inhibition of viral induced cytopathic effect by MTT method. Format: functional, organism-based. As to conditions: Human immunodeficiency virus 1, MT4.
The target of series [7] is Human immunodeficiency virus type 1 reverse transcriptase (Human immunodeficiency virus 1, UniProt Q72547). As to the kind of experiment: Inhibition of wild type HIV1 3B reverse transcriptase.
In series [8] the target is Human immunodeficiency virus type 1 reverse transcriptase (Human immunodeficiency virus 1, UniProt Q72547, K103N). As to the kind of experiment: Inhibition of HIV1 reverse transcriptase K103N mutant.
In series [9] the target is Human immunodeficiency virus type 1 reverse transcriptase (Human immunodeficiency virus 1, UniProt Q72547, L100I). Briefly: Inhibition of HIV1 reverse transcriptase L100I mutant.
Series [10] addresses Human immunodeficiency virus type 1 reverse transcriptase (Human immunodeficiency virus 1, UniProt Q72547, V106A). As to the kind of experiment: Inhibition of HIV1 reverse transcriptase V106A mutant.
Series [11] addresses Human immunodeficiency virus type 1 reverse transcriptase (Human immunodeficiency virus 1, UniProt Q72547, V179D). Briefly: Inhibition of HIV1 reverse transcriptase V179D mutant.
The nature of series [12]: Inhibition of HIV1 reverse transcriptase Y1811 mutant. Details: species or system Human immunodeficiency virus 1. An outline of the steps:
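Recombinant HIV-1 RT Y181I mutant, purified to >95%, 10 min preincubation with inhibitor. Radioactive nucleotide incorporation into poly(rA)/oligo(dT) 10:1 was followed at varied nucleotide substrate levels, sampling every 2 min for initial velocities. Inhibitor spanned 0.2–5 Ki. Ki came from Lineweaver-Burk and Dixon plots. Means ± SD of at least three experiments.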

Series [13] deals with Human immunodeficiency virus type 1 reverse transcriptase (Human immunodeficiency virus 1, UniProt Q72547, Y188L). As to the kind of experiment: Inhibition of HIV1 reverse transcriptase Y188L mutant.
Series [14] deals with Human immunodeficiency virus 1. As to the kind of experiment: Resistance index, ratio of Ki for HIV1 reverse transcriptase Y181I mutant to Ki for wild type HIV1 3B reverse transcriptase. An outline of the steps:
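Initial velocities came from radioactive nucleotide incorporation into poly(rA)/oligo(dT) 10:1, sampled every 2 min. Inhibitor spanned 0.2–5 Ki, with Lineweaver-Burk and Dixon plots. Fold-resistance is Ki mutant / Ki wild type.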

The nature of series [15]: Resistance index, Ratio of EC50 for drug-resistant HIV1 with RT K103N mutation in MT4 cells to EC50 for HIV1 NL43 in MT4 cells.
Series [16] in a line: Resistance index, Ratio of EC50 for drug-resistant HIV1 with RT Y181C mutation in MT4 cells to EC50 for HIV1 NL43 in MT4 cells.
Series [17] is described as follows: Resistance index, Ratio of EC50 for drug-resistant HIV1 with RT IRLL98 mutation in MT4 cells to EC50 for HIV1 NL43 in MT4 cells.
The test system of series [18] is Human immunodeficiency virus 1. As to the kind of experiment: Antiviral activity against HIV1 NL43 in MT4 cells assessed as inhibition of viral induced cytopathic effect after 5 days by MTT method. As to conditions: Human immunodeficiency virus 1, NL43, MT4, 120 h.
The nature of series [19]: Resistance index, Ratio of EC50 for drug-resistant HIV1 with RT Y188L mutation in MT4 cells to EC50 for HIV1 NL43 in MT4 cells.

Bounds are passed on as bounds.

For `Cc1c(C(C)c2c(F)cccc2F)nc(SC2CCCC2)[nH]c1=O` (centres undefined), the EC50 in [1] was 0.225 µM; in series [2], 0.097 µM; in [3], > 3 µM; in series [6] it was 0.12 µM; in series [18], 0.001 µM. Besides, in series [4], the 50% cytotoxic concentration (CC50) at 96 h is > 3 µM. In addition, in series [5], the “Ratio CC50/EC50” value is >3000. Besides, the inhibition constant Ki came out at 0.005 µM in series [7]; 0.03 µM in series [8]; 0.3 µM in series [9]; 0.5 µM in series [10]; 0.25 µM in [11]; 0.9 µM in series [12]. The affinity in [13], expressed as Ki, was 1.4 µM. Also, the Ratio Ki in series [14] turned out to be 180. In addition, the entries for the “Ratio EC50” value in [15], in series [16] and in series [17] were 225, 97 and 120, respectively.
Consider `CCCN(C)c1nc(C(C)c2c(F)cccc2F)c(C)c(=O)[nH]1` (centres undefined), for which the EC50 came to 0.01 µM in [1]; 0.0006 µM in [2]; 0.03 µM in [3]; 0.001 µM in [6]; 0.0006 µM in series [18]. Moreover, in [4], the CC50 at 96 h is > 78 µM. Further, the “Ratio CC50/EC50” value in series [5] is >130000. The inhibitory constant (Ki) is 0.03 µM in series [7]; 0.17 µM in series [8]; 0.18 µM in [9]; 0.02 µM in [10]; 1.26 µM in series [12]; 1.43 µM in [13]. Further, the Ratio Ki in series [14] came out at 42. The “Ratio EC50” value came to 17 in [15], 1 in [16], 50 in series [19] and 1.7 in series [17].
`Cc1c(C(C)c2c(F)cccc2F)nc(N(C)C)[nH]c1=O` (centres undefined): the half-maximal effective concentration (EC50) in series [1] stood at 0.05 µM; in series [2], 0.014 µM; in series [3] it was 0.05 µM; in series [6], 0.005 µM; in series [18], 0.0003 µM. Also, the cytotoxic concentration (CC50) at 96 h in series [4] was > 17 µM. In addition, in [5], the “Ratio CC50/EC50” value was >56667. Also, the Ki stood at 0.1 µM in series [7]; 0.5 µM in series [8]; 1 µM in [9]; 0.1 µM in series [10]; 2 µM in series [11]; 4 µM in series [12]. The compound also yielded an inhibition constant Ki in [13] of 0.5 µM. Besides, the Ratio Ki in [14] worked out at 40. Further, the “Ratio EC50” value is 167 in series [15], 47 in series [16], 167 in [19] and 17 in [17].
Turning to `CCCNc1nc(C(C)c2c(F)cccc2F)c(C)c(=O)[nH]1` (centres undefined), the 50% effective concentration (EC50) is 0.37 µM in series [1]; 0.06 µM in series [2]; > 10 µM in series [3]; 0.09 µM in [6]; 0.003 µM in series [18]. In series [4], this compound showed a CC50 at 96 h of 35 µM. Besides, the “Ratio CC50/EC50” value in series [5] was 11667. The Ki in series [7] turned out to be 0.04 µM; in [8], 0.47 µM; in [9], 0.31 µM; in series [10], 0.04 µM; in series [12], 5.02 µM; in [13], 3.11 µM. For the same compound, the Ratio Ki in [14] worked out at 125. Moreover, the “Ratio EC50” value in [15] is on record as 125; in [16], 20; in series [17], 30.
For the compound `O=c1cc(Cc2c(F)cccc2F)nc(N2CCSCC2)[nH]1`, the EC50 in series [1] was > 10 µM; in [2] it was > 10 µM; in [3], > 10 µM; in series [6], > 10 µM; in series [18] it was 0.035 µM. The CC50 at 96 h in series [4] was > 77 µM. Besides, the “Ratio CC50/EC50” value in series [5] is >2200. Further, the inhibition constant (Ki) in series [7] came out at 0.2 µM; in series [8], 1.5 µM; in series [9], 10 µM; in series [10] it was 0.5 µM; in series [11] it was 5 µM; in series [12], 0.4 µM. Further, the inhibition constant (Ki) in series [13] was 1 µM. The Ratio Ki in series [14] was determined as 2.
`Cc1c(C(C)c2c(F)cccc2F)nc(N(C)C(C)C)[nH]c1=O` (centres undefined): the EC50 in series [1] is 0.006 µM; in series [2], 0.0007 µM; in [3] it was 0.04 µM; in [6], 0.001 µM; in series [18], 0.0005 µM. In addition, the CC50 at 96 h in [4] was > 81 µM. In series [5], the “Ratio CC50/EC50” value is >162000. Further, the inhibitory constant (Ki) in series [7] was 0.04 µM; in series [8], 0.08 µM; in [9], 10 µM; in series [10], 0.03 µM; in [12], 0.85 µM; in [13] it was 1.19 µM. Moreover, the Ratio Ki in series [14] came out at 21. Further, the “Ratio EC50” value stood at 12 in [15], 1.4 in [16], 80 in series [19] and 2 in series [17].
For `CN(C)c1nc(Cc2c(F)cccc2F)cc(=O)[nH]1`, the half-maximal effective concentration (EC50) in [1] was > 10 µM; in series [2], 3.6 µM; in series [3] it was > 10 µM; in series [6], 2 µM; in series [18], 0.023 µM. In [4], the CC50 at 96 h is > 94 µM. In addition, the “Ratio CC50/EC50” value in series [5] is recorded as >4087. Further, the Ki in series [7] is 0.08 µM; in series [8], 3 µM; in series [9], 10 µM; in series [10], 0.5 µM; in series [11], 5 µM; in [13], 30 µM. Also, the Ratio Ki in series [14] is 37. For the same compound, the “Ratio EC50” value in [16] turned out to be 156; in series [17] it was 87.
As for `CCN(C)c1nc(C(C)c2c(F)cccc2F)c(C)c(=O)[nH]1` (centres undefined), the EC50 in series [1] came to 0.02 µM; in series [2] it was 0.002 µM; in series [3], 0.03 µM; in series [6], 0.003 µM; in [18], 0.0003 µM. Further, the CC50 at 96 h in series [4] was 81 µM. The “Ratio CC50/EC50” value in series [5] is 270000. The inhibition constant (Ki) in series [7] stood at 0.04 µM; in [8], 0.5 µM; in series [9], 2.5 µM; in series [10], 0.02 µM; in series [11], 0.02 µM; in [12], 10 µM. For the same compound, the inhibition constant (Ki) in series [13] worked out at 4 µM. Further, the Ratio Ki in [14] stood at 250. The “Ratio EC50” value in series [15] came out at 67; in series [16] it was 7; in series [19], 100; in [17], 10.
`CCc1c(C(C)c2c(F)cccc2F)nc(N(C)C)[nH]c1=O` (centres undefined): the EC50 is 0.25 µM in series [1]; 0.1 µM in series [2]; 0.55 µM in series [3]; 0.88 µM in series [6]; 0.002 µM in [18]. Besides, the half-maximal cytotoxic concentration (CC50) at 96 h in series [4] was > 81 µM. Moreover, in [5], the “Ratio CC50/EC50” value is given as >40500. The inhibitory constant (Ki) is 0.05 µM in [7]; 2 µM in [8]; 4 µM in series [9]; 0.06 µM in series [10]; 0.03 µM in series [11]; 5 µM in series [12]. Besides, the affinity in [13], expressed as Ki, was 10 µM. Moreover, the Ratio Ki in [14] is 100. The “Ratio EC50” value in [15] was 125; in [16] it was 50; in [19] it was 275; in series [17], 440.
